For assay [1], the target named is T1, P2X purinoceptor 1 (Mus musculus) (UniProt P51576).
T1 sequence (whole entry): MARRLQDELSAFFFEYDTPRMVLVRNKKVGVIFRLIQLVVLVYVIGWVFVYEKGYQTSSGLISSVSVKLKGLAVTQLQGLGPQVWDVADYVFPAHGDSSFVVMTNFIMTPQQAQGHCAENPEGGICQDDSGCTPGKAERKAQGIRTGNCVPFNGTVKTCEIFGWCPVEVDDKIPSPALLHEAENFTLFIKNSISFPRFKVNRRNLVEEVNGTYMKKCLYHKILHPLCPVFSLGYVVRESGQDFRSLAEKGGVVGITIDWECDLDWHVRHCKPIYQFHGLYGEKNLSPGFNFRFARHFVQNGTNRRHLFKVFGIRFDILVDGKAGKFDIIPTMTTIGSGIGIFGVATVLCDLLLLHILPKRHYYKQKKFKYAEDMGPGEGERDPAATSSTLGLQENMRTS
Put plainly: Antagonist activity at recombinant mouse P2X1 receptor expressed in Xenopus oocytes assessed as inhibition of ATP-induced ion current at 10 uM preincubated for 20 mins followed by ATP addition by two-electrode voltage clamp assay relative to control. Type of assay: cell-based. The method in brief:
(§1)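 Defolliculated Xenopus oocytes were injected with mP2X1 or hP2X3 cRNA (40 nL), held 24 h at 18 °C in Barth's solution, then stored at 4 °C for up to 12 days. Two-electrode voltage clamp was run at Vh −70 mV in HEPES/BaCl2 buffer at pH 7.5. ATP was superfused for 60–120 s with 20 min washout. Currents were normalized to the ATP response, giving % inhibition or IC50 from inhibition curves; mean ± SEM, n≥3.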
In general terms: Two-electrode voltage clamp is typically applied to oocytes expressing channels or transporters.

Assay [2] concerns the target T2, P2X purinoceptor 3 (Homo sapiens) (UniProt P56373).
T2 sequence (whole entry): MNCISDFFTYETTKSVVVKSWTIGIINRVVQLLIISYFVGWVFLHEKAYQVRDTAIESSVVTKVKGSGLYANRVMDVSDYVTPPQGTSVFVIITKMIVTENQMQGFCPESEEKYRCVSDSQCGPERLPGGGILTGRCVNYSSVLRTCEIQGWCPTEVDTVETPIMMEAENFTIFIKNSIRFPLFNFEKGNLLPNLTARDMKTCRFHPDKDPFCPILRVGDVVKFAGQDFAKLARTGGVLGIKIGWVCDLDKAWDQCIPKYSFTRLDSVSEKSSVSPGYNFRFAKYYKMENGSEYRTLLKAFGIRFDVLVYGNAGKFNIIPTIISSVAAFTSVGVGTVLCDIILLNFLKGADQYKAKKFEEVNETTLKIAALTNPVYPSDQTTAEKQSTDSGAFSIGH
The assay can be described thus: Antagonist activity at recombinant human P2X3 receptor expressed in Xenopus oocytes assessed as inhibition of ATP-induced ion current at 10 uM preincubated for 20 mins followed by ATP addition by two-electrode voltage clamp assay relative to control. In kind it is cell-based. The method in brief: as §1

Assay [3] has as its target T3, P2X purinoceptor 7 (Homo sapiens) (UniProt Q99572).
T3 sequence (whole entry): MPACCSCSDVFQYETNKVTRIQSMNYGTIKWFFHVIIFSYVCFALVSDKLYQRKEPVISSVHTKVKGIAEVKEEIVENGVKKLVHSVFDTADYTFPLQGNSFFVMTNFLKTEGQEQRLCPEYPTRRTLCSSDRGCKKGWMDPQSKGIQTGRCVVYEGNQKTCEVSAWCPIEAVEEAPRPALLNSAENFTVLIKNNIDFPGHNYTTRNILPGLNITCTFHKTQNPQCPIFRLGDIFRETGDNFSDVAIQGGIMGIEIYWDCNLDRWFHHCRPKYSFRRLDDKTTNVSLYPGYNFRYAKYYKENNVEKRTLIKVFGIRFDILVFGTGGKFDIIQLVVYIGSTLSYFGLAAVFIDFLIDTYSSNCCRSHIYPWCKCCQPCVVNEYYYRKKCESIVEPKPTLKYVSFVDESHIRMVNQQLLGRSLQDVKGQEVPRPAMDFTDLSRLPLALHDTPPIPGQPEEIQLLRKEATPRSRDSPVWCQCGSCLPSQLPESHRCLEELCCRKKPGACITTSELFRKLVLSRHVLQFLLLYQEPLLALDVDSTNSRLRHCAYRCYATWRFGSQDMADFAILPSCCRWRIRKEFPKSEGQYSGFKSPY
Put plainly: Antagonist activity at human P2X7 receptor expressed in HEK293 cells assessed as inhibition of BzATP-induced accumulation of ethidium+ at 10 uM after 120 mins by fluorescence assay relative to control. In kind it is cell-based. In outline:
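HEK293 cells expressing hP2X7 were grown in DMEM with 10% FBS at 37 °C under 5% CO2, harvested with trypsin/EDTA and resuspended at 2.5 × 10⁶ cells/mL in KCl/glucose/EDTA/HEPES buffer (pH 7.4) with ethidium bromide. Cells were plated at 2 × 10⁵ cells/well with BzATP and incubated at 37 °C for 120 min. Fluorescence was read at ex 530/em 590 nm; mean ± SEM, n≥3.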

The next assay deals with T4, P2X purinoceptor 3 (Homo sapiens, UniProt P56373).
T4 sequence (P56373 whole entry): T2 sequence (whole entry)
The assay can be described thus: Antagonist activity at recombinant human P2X3 receptor expressed in Xenopus oocytes assessed as inhibition of ATP-induced ion current preincubated for 20 mins followed by ATP addition by two-electrode voltage clamp assay. Type of assay: cell-based. The method in brief:
as §1

Another assay has as its target T5, P2X purinoceptor 1 (Mus musculus, UniProt P51576).
T5 sequence (P51576 whole entry): T1 sequence (whole entry)
The assay can be described thus: Antagonist activity at recombinant mouse P2X1 receptor expressed in Xenopus oocytes assessed as inhibition of ATP-induced ion current preincubated for 20 mins followed by ATP addition by two-electrode voltage clamp assay. Type of assay: cell-based. The method in brief: as §1

The nature of assay [4]: Antinociceptive activity in rat spinal dorsal horn assessed as inhibition of electrically-stimulated long term potentiation at 20 uM by Di-4-ANEPPS dye-based assay relative to control. In kind it is functional. Conditions: Dorsal horn of spinal cord. In outline: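 Ex vivo rat spinal cord slices (0.5 mm) loaded with voltage-sensitive dye Di-4-ANEPPS; optical signal in dorsal horn monitored before and after LTP induction by 2 Hz electrical stimulation (0.5 msec pulse) for 2 min. Expressed as % inhibition of LTP with compound treatment; means ± SD of 4 samples; pregabalin positive control.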

Broadly, the inhibition is the change of the read-out against control, counted positive when it falls. Broadly, the pIC50 is −log10 of the IC50, conventionally taken in molar units.

pIC50: −log10 of the molar value. Active and inactive are the calls of the source. The rule behind the calls is not given here.

As for `CC(=O)c1c(O)c(C)nc(/C=C/c2ccccc2)c1C(=O)O`, the inhibition came to 52.4% in assay [1] and 27.4% in assay [2]. In assay [3], the inhibition result was “inactive”.
As to `COc1ccccc1CCc1nc(C)c(O)c(C(=O)O)c1C(=O)O`, the inhibition was determined as 49.8% in assay [1] and 34.5% in assay [2]. The inhibition result in assay [3] is “inactive”.
`Cc1nc(CCc2cccc(Oc3ccccc3)c2)c(C(=O)O)c(C(=O)O)c1O`: the pIC50 at P2X purinoceptor 3 was 6.23. Besides, the inhibition in assay [1] was found to be 38.3%. For the same compound, in assay [3], the inhibition entry is “inactive”.
Turning to `Cc1nc(Cc2cccc3ccccc23)c(/C=C/C(=O)O)c(C=O)c1O`, the pIC50 at P2X purinoceptor 3 was 6.84. Further, the inhibition worked out at 22% in assay [1] and 48.4% in assay [3].
On to `Cc1nc(Cc2cccc3ccccc23)c(CCC(=O)O)c(C=O)c1O`, for which the pIC50 at P2X purinoceptor 3 is 6.20. In assay [3], the inhibition is 43.4%.
In the case of `Cc1nc(Cc2cccc(Oc3ccccc3)c2)c2c(c1O)C(O)OC2=O` (stereo not drawn), the pIC50 on P2X purinoceptor 3 was 6.19. The figures for the inhibition in assay [1] and in assay [3] were 45% and 27.1%, respectively.
Take `Cc1nc(Cc2cccc(Oc3ccccc3)c2)c(C(=O)O)c(C(=O)O)c1O`: the pIC50 at P2X purinoceptor 3 was 6.32. For the same compound, the inhibition in assay [1] worked out at 41.8%. The inhibition entry in assay [3] was “inactive”.
As to `COc1ccc(CCc2nc(C)c(O)c(C(C)=O)c2C(=O)O)cc1`, the values for the inhibition in assay [1] and in assay [2] were 52% and 42.2%, respectively. Moreover, the inhibition entry in assay [3] is “inactive”.
On to `Cc1nc(Cc2cccc(Oc3ccccc3)c2)c(/C=C/C(=O)O)c(C(=O)O)c1O`, for which, on P2X purinoceptor 3, the pIC50 is 6.42. Also, in assay [1], the inhibition was 33.7%. Moreover, in assay [3], the inhibition entry is “inactive”.
On to `Cc1nc(NC(=O)c2cccc(Oc3ccccc3)c2)c(C(=O)O)c(C(=O)O)c1O`, for which, at P2X purinoceptor 3, the pIC50 is 6.03. Besides, the inhibition result in assay [3] is “inactive”.
For the compound `CC(=O)c1c(O)c(C)nc(Cc2ccccc2)c1C(=O)O`, the inhibition is 44.2% in assay [1] and 18.3% in assay [2]. The inhibition result in assay [3] was “inactive”.
`Cc1nc(Cc2cccc(Oc3ccccc3)c2)c(CCC(=O)O)c(C(=O)O)c1O`: the pIC50 on P2X purinoceptor 3 was 6.20. Moreover, the inhibition in assay [1] was found to be 31.7%. Further, the inhibition result in assay [3] was “inactive”.
For `Cc1nc(Cc2ccc(Oc3ccccc3)cc2)c(C(=O)O)c(C(=O)O)c1O`, on P2X purinoceptor 3, the pIC50 was 5.98. Further, the inhibition in assay [1] was found to be 40%. In addition, the inhibition entry in assay [3] was “inactive”.
For `COc1ccc(CCc2nc(C)c(O)c(C(=O)O)c2C(=O)O)cc1`, the figures for the pIC50 on P2X purinoceptor 3 and at P2X purinoceptor 1 were 6.34 and 6.35, respectively. Further, the inhibition entry in assay [3] is “inactive”.
Consider `Cc1nc(Cc2cccc(Oc3ccccc3)c2)c(CCC(=O)O)c(C=O)c1O`, for which the pIC50 on P2X purinoceptor 3 was 6.44. Besides, the figures for the inhibition in assay [1] and in assay [3] were 23% and 10.2%, respectively.
As for `Cc1nc(CCc2ccccc2)c(C(=O)O)c(C(=O)O)c1O`, the pIC50 on P2X purinoceptor 3 was 6.10; on P2X purinoceptor 1, 6.19. The inhibition entry in assay [3] is “inactive”.
For `Cc1nc(-c2cccc(Oc3ccccc3)c2)c(C(=O)O)c(C(=O)O)c1O`, the pIC50 at P2X purinoceptor 3 was 5.48. Moreover, the inhibition in assay [1] was found to be 49.7%. In addition, in assay [3], the inhibition result is “inactive”.
Regarding `Cc1nc(Cc2ccccc2)c(C(=O)O)c(C(=O)O)c1O`, the inhibition in assay [1] stood at 54.2%; in assay [2] it was 31.4%. Also, the inhibition result in assay [3] was “inactive”.
Consider `CC(=O)c1c(O)c(C)nc(CCc2ccccc2)c1C(=O)O`, for which the inhibition in assay [1] was found to be 47.9%; in assay [2], 37.3%. Further, the inhibition entry in assay [3] is “inactive”.
Take `COc1cccc(CCc2nc(C)c(O)c(C(=O)O)c2C(=O)O)c1`: the results for the inhibition in assay [1] and in assay [2] were 52.4% and 45.5%, respectively. Further, the inhibition result in assay [3] is “inactive”.
In the case of `Cc1nc(/C=C/c2ccccc2)c(C(=O)O)c(C(=O)O)c1O`, the figures for the pIC50 on P2X purinoceptor 3 and at P2X purinoceptor 1 were 6.04 and 6.11, respectively. For the same compound, the inhibition result in assay [3] was “inactive”.
Take `Cc1nc(Cc2ccccc2Oc2ccccc2)c(C(=O)O)c(C(=O)O)c1O`: the pIC50 at P2X purinoceptor 3 is 5.53. Also, in assay [1], the inhibition was determined as 49.6%. For the same compound, the inhibition entry in assay [3] was “inactive”.
As for `Cc1nc(NC(=O)c2ccccc2)c(C(=O)O)c(C(=O)O)c1O`, the pIC50 on P2X purinoceptor 3 is 6.14. Further, the inhibition result in assay [3] was “inactive”.
In the case of `Cc1cc(C(=O)O)c(C(=O)O)c(NC(=O)c2ccccc2)n1`, the inhibition entry in assay [2] and in assay [3] was “inactive” in each case.
Consider `Cc1nc(CC(c2ccccc2)c2ccccc2)c(C(=O)O)c(C(=O)O)c1O`, for which, on P2X purinoceptor 3, the pIC50 was 6.08. The inhibition in assay [1] came to 42%. For the same compound, in assay [3], the inhibition result was “inactive”.
On the same counts, the results for `Cc1nc(Cc2cccc3ccccc23)c(C(=O)O)c(C(=O)O)c1O` are 5.90, 48.7% and “inactive”.
Take `Cc1nc(CCc2ccc(C(=O)O)cc2)c(C(=O)O)c(C(=O)O)c1O`: the pIC50 at P2X purinoceptor 3 was 6.34; on P2X purinoceptor 1, 6.57. Further, the inhibition result in assay [3] was “inactive”.
As to `Cc1nc(Cc2cccc3ccccc23)c2c(c1O)C(O)OC2=O` (stereo not drawn), the pIC50 at P2X purinoceptor 3 was 6.07. In assay [3], the inhibition stood at 14.8%.
As for `Cc1nc(COCc2ccccc2)c(C(=O)O)c(C(=O)O)c1O`, in assay [2], the inhibition came to 23.1%. For the same compound, the inhibition result in assay [3] is “inactive”.
`COc1ccccc1CCc1nc(C)c(O)c(C(C)=O)c1C(=O)O`: the inhibition in assay [1] was found to be 11.4%; in assay [2], 6.3%. Further, the inhibition result in assay [3] is “inactive”.
As for `COc1cccc(CCc2nc(C)c(O)c(C(C)=O)c2C(=O)O)c1`, the inhibition in assay [1] is 29.9%; in assay [2] it was 15.8%. Besides, in assay [3], the inhibition result is “inactive”.
As to `CC(C)C[C@H](CN)CC(=O)O` [PREGABALIN], in assay [4], the inhibition at 20 µM came to 31%.

The values are drawn from ChEMBL document CHEMBL3091335, “Design and synthesis of potent and selective P2X₃ receptor antagonists derived from PPADS as potential pain modulators” (Eur J Med Chem, 2013).
